# From ChEMBL document CHEMBL4513216, “Probing the Open Global Health Chemical Diversity Library for Multistage-Active Starting Points for Next-Generation Antimalarials” (ACS Infect Dis, 2020)
# Test: Toxicity liver stage against HepG2, at 10uM
# Type: cell-based
# Set-up: test concentration 10 uM, cell line HepG2-A16-CD81EGFP
# Details: human, HepG2-A16-CD81EGFP cells; read-out: INHIBITION
# Method in brief: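 Uninfected HepG2-A16-CD81EGFP cells, 3 × 10^3 per well, 1536-well, plated on prespotted compound at 10 μM final, parasite-free screening media added to match infected plates; puromycin 10 μM positive, DMSO 0.5% negative; run in parallel with 48 h PbLuc assay at 37 °C, 5% CO2; viability by CellTiter-Glo luminescence, normalized to controls.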
row,Structure (SMILES),cytotoxicity at 10 µM
1,CC(C)(C)CC(=O)N1CC[C@@H](CC(=O)O)[C@@H](CCN2CCCCC2)C1,-1.11%
2,O=C(NC[C@H]1C[C@@H]2CCN1C[C@@H]2CN1CCCCC1)Nc1ccccc1,10%
3,CC(=O)c1cccc(NC(=O)c2cnc(N3CCN(C)CC3)nc2C)c1,4.28%
4,O=C1CCNc2ncc(-c3ccc(Cl)cc3)cc2CN1C1CC1,9.78%
5,CC(C)Nc1oc(-c2ccc(S(=O)(=O)N(C)C)o2)nc1C#N,-11.6%
6,CC(C)C1CC(=O)Nc2c1cnn2Cc1ccco1 (centres undefined),1.27%
7,O=c1[nH]c2c(-c3ccccn3)nsc2c(=O)n1CC1CC1,36.2%
8,Cc1cc(C)n(CCN2CCN(C(=O)c3ccccc3Br)CC2)n1,-4.86%
9,CCc1ccc(CN2CCC3(CC2)C(=O)N(C)CCN3CC)cc1,-4.13%
10,Cc1noc(C)c1CN1CCCC2(CCN(C(=O)C3CC3)C2)C1 (centres undefined),2%
11,COCCN1CCC2(CC1)CN(Cc1cccc(C)n1)C(=O)CO2,-4.52%
12,COCCNC(=O)[C@@H]1C[C@H]2[C@H](CCN2c2cc(OC)ncn2)O1,8.56%
13,Cc1cccc(C(=O)N2CC[C@H]3C[C@@H](C)O[C@@H]3C2)n1,5.37%
14,CS(=O)(=O)N1CCC(C(=O)N2CCC3(CC2)OCCCO3)CC1,1.91%
15,CN(C)C(=O)[C@H]1C[C@@H]2CCN(C3CCOCC3)C[C@H]2O1,-4.15%
16,Cc1nn(C(C)C)c2cnn(CC(=O)N3CCSCC3)c12,5.86%
17,Cn1nc(C(=O)N2CCSCC2)cc1NC(=O)c1ccccc1,-13.9%
18,Cc1nn(CCc2nnc(NCC(C)C)s2)c(C)c1Br,1.91%
19,CCOCCCNC(=O)c1nn(CC)cc1Cl,2.06%
20,Cc1cc(-c2ccnn2C)nc(C2CCN(S(C)(=O)=O)CC2)n1,0.425%
21,Cn1ccnc1C1(O)CCCN(Cc2ccncc2)CC1 (centres undefined),1.52%
22,COCCNc1ccc(CC2CCCN(C3CCOCC3)C2)nn1 (centres undefined),6.38%

row,Structure (SMILES),cytotoxicity at 10 µM
1,CO[C@@H]1CCC[C@@H](NC(=O)CCCn2cncn2)[C@H]1O,7.87%
2,CCN1CCCC(O)(c2nc(C)c(CCOc3ccccc3F)s2)CC1 (centres undefined),-32.1%
3,O=C(c1cc(C2CCCN(Cc3ccccn3)C2)no1)N1CCCC1 (centres undefined),-18.9%
4,COCCOCC(=O)N1C[C@@H]2CC[C@H](Oc3ccccc3)[C@@H]2C1,-27.9%
5,c1ccc(-c2nnc(C3CCCN(CC4CCCCC4)C3)o2)nc1 (centres undefined),-28.5%
6,CN(C)C(=O)C1CN(Cc2nccs2)CCN(S(C)(=O)=O)C1 (centres undefined),0.325%
7,CCC(CC)C(=O)NC1CCCc2nc(N3CCOCC3)ncc21 (centres undefined),4.99%
8,O=C(Cc1ccc(F)cc1)N1CCCCC1c1ccn2ccnc2n1 (centres undefined),-0.722%
9,Cc1cccc(N2Cc3c(NC4CCCC4)ncnc3N(C)CC2=O)c1,10.3%
10,O=C(O)Cc1cn2cc(C(F)(F)F)ccc2n1,11.4%
11,CC(NCC1(N(C)C)CCOCC1)c1ccc(S(C)(=O)=O)cc1 (centres undefined),-3.27%
12,CCN(CC)S(=O)(=O)NCC1Cc2ccccc2O1 (centres undefined),0.477%
13,Cc1ccc(C(=O)NCCNCC2CNc3ccnn3C2)cc1 (centres undefined),7.41%
14,CCS(=O)(=O)CCSc1cccc(C#N)c1,-3.24%
15,Cc1ccc(C(=O)NC2CCN(Cc3noc(C(C)C)n3)CC2)s1,-10.7%
16,CN1CCCN(C(=O)c2cnsn2)c2cc(F)ccc21,-4.03%
17,Cn1nnc2cc(C(=O)NS(=O)(=O)c3cccc(C#N)c3)ccc21,-6.29%
18,CCC(CO)NC(=O)Cc1ccc(NC(=O)CC2=CCCCC2)cc1 (centres undefined),0.571%
19,CC(=O)N1CCC(Nc2ccc(Br)cc2C#N)C1 (centres undefined),2.5%
20,Cc1ccsc1CNC(=O)CC1CN(C(=O)OC(C)(C)C)C1,-4.66%
21,O=C1OCCN1c1cccc(CNCc2cc(F)ccc2F)c1,25.3%
22,CC(O)(CNC(=O)c1cccnc1-n1cccn1)c1ccco1 (centres undefined),3.09%

row,Structure (SMILES),cytotoxicity at 10 µM
1,CC(=O)NC(CC(=O)Nc1nc(C)c(C)s1)c1ccccc1 (centres undefined),3.78%
2,Cc1cc(C)cc(OCC(=O)N2CCCN(CC(N)=O)CC2)c1,0.821%
3,COCCOCC(=O)Nc1nc2c(OC)cc(F)cc2s1,-1.29%
4,Cc1cc(C(C)NC(=O)c2c[nH]c(=O)c(Cl)c2)c(C)o1 (centres undefined),12.5%
5,CC(c1cc(F)ccc1F)N1CCN(C(=O)c2ccc(=O)[nH]c2)CC1 (centres undefined),5.94%
6,O=C1CCN(CCS(=O)(=O)c2ccc(Cl)cc2)CCN1,-8.48%
7,COc1ncccc1NC(=O)N1CCC(CNC(C)=O)CC1,3.61%
8,CCOC(=O)NC(CNC(=O)c1ncccn1)CC(C)C (centres undefined),-4.92%
9,Cc1occc1C(=O)Nc1ccnc(OC2CCOC2)c1 (centres undefined),-12.8%
10,Cn1ncc2c1C(COCC1CC1)CN(c1ncc(F)cn1)C2 (centres undefined),12.1%
11,O=C([C@H]1CCCO1)N1CCC2(CC1)Cc1ccccc1CNC2=O,-101%
12,CC(C)Oc1ncnc2c1CCN(C(=O)c1cccn1C)CC2,6.95%
13,CC(=O)c1cc(CC(=O)N2CCCC2c2nc(C(C)C)no2)cs1 (centres undefined),3.07%
14,CCN1CC2(CCN(C(=O)c3nc4cc(C)ccn4c3F)CC2)CC1=O,12.3%
15,Cc1ncc(CN(C)C2CCCN(CCc3ccccc3)C2)n1C (centres undefined),-4.17%
16,CN(CCCC1CCCO1)C(=O)c1cccc(C#N)c1 (centres undefined),-7.52%
17,Cc1ccncc1C(=O)N1C[C@@H]2CN(c3ncccn3)C[C@]2(C(=O)O)C1,2.36%
18,CCC[C@H]1CN(CCOC)C[C@@H]1NC(=O)Cn1cc(C)cn1,4.83%
19,O=C(O)CCc1cc2n(n1)CCN(Cc1cnc(N3CCCC3)nc1)C2,-1.89%
20,COc1cc2c(cc1-c1nc3c(cnn3C(C)C)[nH]1)OCO2,-6.85%
21,CS(=O)(=O)N1CC[C@]2(O)CCN(CCCC(=O)c3ccccc3)C[C@@H]2C1,-8.86%
22,Cc1oncc1S(=O)(=O)N1CCCC(C)(Cc2ccc3c(c2)OCO3)C1 (centres undefined),1.3%

row,Structure (SMILES),cytotoxicity at 10 µM
1,COCCc1noc(CNC(=O)C2CC(=O)N(C(C)(C)C)C2)n1 (centres undefined),3.77%
2,Cc1ccc(OC2(C(=O)N(C)Cc3ccoc3)CCNCC2)cc1,9.41%
3,O=C(c1ccnc(N2CCOC(C(F)(F)F)C2)c1)N1CCCC1 (centres undefined),-3.5%
4,CN(C)Cc1ccc(C2CCCCN2C(=O)c2cccnn2)cc1 (centres undefined),-3.29%
5,CCOc1ccccc1N1CCN(c2nnc(C)o2)CC1,-10.9%
6,O=C(NC1CCOCC1)C1CC(=O)N(Cc2ccccn2)C1 (centres undefined),-0.0985%
7,CC(C)N1CCC(CC(=O)NC[C@H]2CCc3ccccc3O2)CC1,2.04%
8,CN(CC1CCCO1)c1nc(-c2cccnc2)nc2c1CCNCC2 (centres undefined),-4.68%
9,C/C=C(\C)CN1CCCn2nc(CNC(=O)C3CCC3)cc2C1,4.92%
10,COc1ccc(-n2ncc(C(C)NCc3cnc(SC)nc3)c2C)cc1 (centres undefined),0.423%
11,COc1ccc(F)c(F)c1CN1CCC2(CC1)[C@H](O)C[C@@H]2OCCN,-14.5%
12,O=C(Cc1cccnc1)N1CCC(OCc2ccccc2)CC1,-1.96%
13,CC(=O)N1CCCn2nc(CNS(=O)(=O)N3CCCCCC3)cc2C1,3.74%
14,c1ccc(CN2CCN(c3ccc4nncn4n3)CC2)nc1,-1.1%
15,CN(Cc1cnn(C)c1)C(=O)CN1CCCC(Cn2cncn2)C1 (centres undefined),-0.808%
16,CNc1nc(CNC(=O)Nc2cccc(-n3ccc(C)n3)c2)cs1,-15.7%
17,O=C(NCCNc1ccccn1)N1CCC(O)CC1,-8.66%
18,CCOCCCNC(=O)Nc1ccc(F)c(C(N)=O)c1,-16.9%
19,Cc1nccn1C1CCCN(C(=O)Cc2cn3ccccc3n2)C1 (centres undefined),-20.9%
20,CCC(CNC(=O)Nc1cnn(CC)c1)N1CCc2ccccc2C1 (centres undefined),4.72%
21,COc1c(C2CCCN2C(=O)c2ccc(C#N)cc2)c(C)nn1C (centres undefined),-1.72%
22,COc1ccc(C2=CCN(C(=O)C3CCCN(C(N)=O)C3)CC2)cc1 (centres undefined),-10.1%

row,Structure (SMILES),cytotoxicity at 10 µM
1,CNc1cc(N2CCCC2CNCc2cnc(C)cn2)ncn1 (centres undefined),-4.51%
2,Cc1noc2ncc(C(=O)N3CCCC3c3cnn(C)c3)cc12 (centres undefined),-6.2%
3,Cn1ccnc1CN1CCCC1c1noc(C2CC2)n1 (centres undefined),0.265%
4,COCCNC(=O)NCCc1ccn(-c2ccccc2)n1,-0.0722%
5,Cc1cnn(CC2CCCN2C(=O)c2ccc3cc[nH]c3c2)c1 (centres undefined),0.409%
6,O=C(c1ccnc(C2CCNCC2)c1)N1CCCC1,3.69%
7,COc1cccc(C(=O)N2CCOCC2CN(C)C)c1OC (centres undefined),-4.03%
8,CN1CC(=O)N(c2ccccc2)CC12CCN(Cc1nccn1C)C2 (centres undefined),-1.17%
9,O=C(COCC1CC[C@H]2[C@H](CCN2c2ncccn2)O1)N1CCCC1 (some centres undefined),1.27%
10,CN(C)CCN1CCN(Cc2cccs2)Cc2cccnc21,-3.24%
11,O=C(c1ccncc1)N1CCN(Cc2cccnc2)c2ncccc2C1,-1.16%
12,CNC(=O)[C@@H]1C[C@H]2CN(C(=O)c3ccco3)C[C@H]2N1C,-2.85%
13,CCc1cnc(N2CC3(CCN(Cc4ccsc4)C3)C2)nc1,2.98%
14,Cc1nn(C)c(C)c1S(=O)(=O)N1CC[C@@H]2O[C@@H](C)C[C@H]2C1,7.15%
15,COc1ccc(CN2CCn3cc(Cn4cccn4)nc3C2)cc1,13.4%
16,CN1C(=O)C[C@H]2[C@H]1CCN2Cc1cccc(C#N)c1,-75.6%
17,O=C(NCc1ccccc1F)C1=NOC2(CCNC2)C1 (centres undefined),3.23%
18,Cc1ccc(CN2CC[C@H]3CO[C@H](CN4CCCC4)[C@H]3C2)o1,-115%
19,O=C(CC1[C@H]2CN(Cc3ccsc3)C[C@@H]12)N1CCCC1 (some centres undefined),-1.16%
20,NC(=O)NCC(=O)N1C[C@@H]2CC[C@H]1CN(Cc1cscn1)C2,8.86%
21,COCC(=O)NCC1(COc2cnccn2)C[C@@H](O)[C@@H](O)C1 (some centres undefined),2.17%
